Calls of active or inactive are those of the source. No cut-off for these calls is given here.
Columns and labels:
Stromelysin-1 = Stromelysin-1 (Homo sapiens, UniProt P08254); experiment: In vitro inhibitory activity against recombinant matrix metalloprotease-3 was determined
How it was run: (§1)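 Commercial recombinant MMP-1, -2, -3, -8 or -9 at four levels (1-50 ng) incubated 3 h with their respective substrates. Compounds at four to six concentrations (0.1-100 µM). Colorimetric change read on an ELISA reader. IC50 calculated from the kinetic data.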

[1] = target: Matrix metalloproteinase-9 (Homo sapiens, UniProt P14780); experiment: In vitro inhibitory activity against recombinant matrix metalloprotease-9 was determined; how it was run: as §1
Sequence of Matrix metalloproteinase-9 (P14780 whole entry): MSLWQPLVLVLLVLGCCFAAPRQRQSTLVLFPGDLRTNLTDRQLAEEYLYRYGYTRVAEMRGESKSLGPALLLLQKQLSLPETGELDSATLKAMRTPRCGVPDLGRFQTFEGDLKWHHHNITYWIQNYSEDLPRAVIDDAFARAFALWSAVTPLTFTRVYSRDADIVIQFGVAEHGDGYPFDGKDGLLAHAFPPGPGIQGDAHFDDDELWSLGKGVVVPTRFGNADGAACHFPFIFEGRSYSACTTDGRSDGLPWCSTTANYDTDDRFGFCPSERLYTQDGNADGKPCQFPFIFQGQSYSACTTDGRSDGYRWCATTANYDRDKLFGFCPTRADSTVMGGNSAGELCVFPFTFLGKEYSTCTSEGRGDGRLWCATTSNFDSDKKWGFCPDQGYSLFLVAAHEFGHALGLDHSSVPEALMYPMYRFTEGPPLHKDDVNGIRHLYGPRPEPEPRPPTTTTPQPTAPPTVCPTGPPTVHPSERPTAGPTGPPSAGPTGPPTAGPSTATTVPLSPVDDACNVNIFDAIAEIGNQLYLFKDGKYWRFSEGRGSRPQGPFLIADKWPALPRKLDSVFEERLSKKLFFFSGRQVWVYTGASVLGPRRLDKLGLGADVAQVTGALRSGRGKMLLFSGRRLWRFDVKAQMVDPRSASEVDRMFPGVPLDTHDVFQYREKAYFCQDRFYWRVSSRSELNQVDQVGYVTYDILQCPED

Interstitial collagenase = target: T1, Interstitial collagenase (Homo sapiens, UniProt P03956); experiment: In vitro inhibitory activity against recombinant matrix metalloprotease-1 was determined; how it was run: as §1
T1 sequence (P03956 whole entry): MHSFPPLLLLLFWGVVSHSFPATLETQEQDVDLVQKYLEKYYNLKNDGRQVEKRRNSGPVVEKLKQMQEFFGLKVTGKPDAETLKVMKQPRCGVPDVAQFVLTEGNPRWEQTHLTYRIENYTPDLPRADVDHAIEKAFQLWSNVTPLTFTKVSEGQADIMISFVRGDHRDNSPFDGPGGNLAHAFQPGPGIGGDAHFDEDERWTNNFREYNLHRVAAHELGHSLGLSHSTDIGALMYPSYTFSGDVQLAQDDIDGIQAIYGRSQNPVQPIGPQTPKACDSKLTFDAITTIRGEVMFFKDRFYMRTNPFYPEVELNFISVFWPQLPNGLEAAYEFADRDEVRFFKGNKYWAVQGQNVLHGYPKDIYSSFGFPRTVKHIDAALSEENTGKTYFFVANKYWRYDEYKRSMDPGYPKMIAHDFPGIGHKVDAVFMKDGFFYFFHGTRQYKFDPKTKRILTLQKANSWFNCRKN

[2] = target: 72 kDa type IV collagenase (Homo sapiens, UniProt P08253); experiment: In vitro inhibitory activity against recombinant matrix metalloprotease-2 was determined; how it was run: as §1
Sequence of 72 kDa type IV collagenase (P08253 whole entry): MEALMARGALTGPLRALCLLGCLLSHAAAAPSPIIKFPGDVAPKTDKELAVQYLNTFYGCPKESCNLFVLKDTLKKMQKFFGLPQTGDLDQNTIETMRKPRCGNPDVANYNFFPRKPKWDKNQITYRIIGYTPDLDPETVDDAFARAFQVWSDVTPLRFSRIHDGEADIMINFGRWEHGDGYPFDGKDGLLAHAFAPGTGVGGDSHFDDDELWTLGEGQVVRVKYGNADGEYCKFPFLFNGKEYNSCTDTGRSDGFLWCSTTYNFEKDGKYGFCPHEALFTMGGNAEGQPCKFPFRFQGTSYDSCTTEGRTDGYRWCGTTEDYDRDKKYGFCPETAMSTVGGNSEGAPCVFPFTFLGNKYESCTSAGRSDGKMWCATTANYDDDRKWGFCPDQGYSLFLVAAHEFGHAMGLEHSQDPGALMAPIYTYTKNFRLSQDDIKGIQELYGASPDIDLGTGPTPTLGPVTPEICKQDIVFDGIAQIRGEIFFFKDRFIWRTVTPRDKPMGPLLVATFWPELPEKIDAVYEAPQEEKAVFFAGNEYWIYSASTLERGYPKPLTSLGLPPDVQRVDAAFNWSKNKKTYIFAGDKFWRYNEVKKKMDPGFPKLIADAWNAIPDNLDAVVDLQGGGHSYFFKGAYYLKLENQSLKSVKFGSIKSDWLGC

Neutrophil collagenase = Neutrophil collagenase (Homo sapiens, UniProt P22894); experiment: In vitro inhibitory activity against recombinant matrix metalloprotease-8 was determined; how it was run: as §1
Sequence of Neutrophil collagenase (P22894 whole entry): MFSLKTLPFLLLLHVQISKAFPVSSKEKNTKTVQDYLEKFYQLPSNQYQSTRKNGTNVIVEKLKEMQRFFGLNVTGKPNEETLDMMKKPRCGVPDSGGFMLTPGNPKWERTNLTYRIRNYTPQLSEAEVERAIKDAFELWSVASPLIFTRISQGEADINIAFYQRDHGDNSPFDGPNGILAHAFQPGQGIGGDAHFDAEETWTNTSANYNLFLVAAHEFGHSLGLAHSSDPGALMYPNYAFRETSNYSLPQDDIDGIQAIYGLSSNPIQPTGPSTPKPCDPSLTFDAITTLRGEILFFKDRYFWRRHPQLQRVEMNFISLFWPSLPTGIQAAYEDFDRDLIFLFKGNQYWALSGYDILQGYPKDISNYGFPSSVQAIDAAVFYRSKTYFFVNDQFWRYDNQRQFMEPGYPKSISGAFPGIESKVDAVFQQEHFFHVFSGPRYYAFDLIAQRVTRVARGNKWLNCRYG

NIH3T3 = experiment: In vitro inhibition of invasion of NIH 3T3 cells across the reconstituted basement membrane by the compound at 50 uM concentration in Boyden chamber chemoinvasion assay; Inactive; assay type: functional, cell-based; settings: Mus musculus
B16-F10 = experiment: Inhibition of lung metastasis formation after 3 weeks treatment with 50 mg/kg of compound in mice injected with 50000 B16F10 tumor cells into the tail vein; assay type: functional; settings: Mus musculus, 504 h
How it was run: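 Experimental metastasis in mice: 50 000 B16F10 melanoma cells injected into the tail vein. Compound given ip daily at 50 mg/kg for 3 weeks. Mice sacrificed at day 21, lungs fixed, and surface tumor foci counted. Value is % inhibition of lung metastasis formation.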

Homo sapiens = organism: Homo sapiens; experiment: In vitro inhibition of endothelial capillary tube formation by the compound at 50 uM concentration; assay type: functional
How it was run: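 Endothelial cells plated on a thin Matrigel layer with angiogenic factor (bFGF/VEGF), incubated 4-6 h to form tubelike structures. Compounds added at 5 concentrations (100, 50, 25, 10, 5 µM). Tube formation quantified by image analysis. Value is % inhibition at 50 µM.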

Sequence of Stromelysin-1 (P08254 whole entry): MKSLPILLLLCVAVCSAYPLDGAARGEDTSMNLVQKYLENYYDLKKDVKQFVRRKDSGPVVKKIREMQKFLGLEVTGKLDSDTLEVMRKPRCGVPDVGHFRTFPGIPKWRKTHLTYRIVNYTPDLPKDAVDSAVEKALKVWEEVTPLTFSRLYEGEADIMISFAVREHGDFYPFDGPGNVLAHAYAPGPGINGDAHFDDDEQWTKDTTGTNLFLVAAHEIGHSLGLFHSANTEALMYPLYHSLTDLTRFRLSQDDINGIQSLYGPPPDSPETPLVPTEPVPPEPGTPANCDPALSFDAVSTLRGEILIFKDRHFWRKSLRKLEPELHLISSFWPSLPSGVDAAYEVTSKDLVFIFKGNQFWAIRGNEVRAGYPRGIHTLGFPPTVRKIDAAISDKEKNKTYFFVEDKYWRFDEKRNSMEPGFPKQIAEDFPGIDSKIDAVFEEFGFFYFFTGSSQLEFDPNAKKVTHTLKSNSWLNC

Row | SMILES | IC50 (Stromelysin-1) | IC50 [1] | IC50 (Interstitial collagenase) | IC50 [2] | IC50 (Neutrophil collagenase) | inhibition (NIH3T3) | inhibition in vivo at 50 mg/kg (B16-F10) | inhibition (Homo sapiens)
1 | CCOP(=O)(O)C(=O)NC1CCCCC1 [LITHIUM ETHYL (CYCLOHEXYLAMINO)CARBONYLPHOSPHONATE] | > 100 µM | > 100 µM | 1.5 µM | 30 µM | > 100 µM |  |  | 
2 | CC(C)CNC(=O)P(=O)(O)O.NC1CCCCC1 [CYCLOHEXANAMINIUM HYDROGEN (ISOBUTYLAMINO)CARBONYLPHOSPHONATE] | > 100 µM | > 100 µM | 40 µM | > 100 µM | 1 µM | inactive |  | 
3 | O=C(NC1CCC1)P(=O)(O)O [(CYCLOBUTYLAMINO)CARBONYLPHOSPHONIC ACID] | > 100 µM | > 100 µM | > 100 µM | 0.15 µM | 0.04 µM |  | 60% | 
4 | O=C(NC1CCCCCCC1)P(=O)(O)O [(CYCLOOCTYLAMINO)CARBONYLPHOSPHONIC ACID] | > 100 µM | > 100 µM | > 100 µM | 1 µM | 4 µM |  |  | 25%
5 | O=C(NCCc1ccccc1)P(=O)(O)O [PHENETHYLCARBAMOYLPHOSPHONIC ACID] | 90 µM | > 100 µM | 80 µM | 20 µM | > 100 µM |  |  | 
6 | CCCCNC(=O)P(=O)(O)O [SODIUM HYDROGEN (BUTYLAMINO)CARBONYLPHOSPHONATE] | > 100 µM | > 100 µM | 25 µM | 2 µM | > 100 µM |  |  | 20%
7 | O=C(NC1CCCC1)P(=O)(O)O [(CYCLOPENTYLAMINO)CARBONYLPHOSPHONIC ACID] | > 100 µM | > 100 µM | 0.5 µM |  | > 100 µM |  | 72% | 70%
8 | CCN(CC)C(=O)P(=O)(O)O [(DIETHYLAMINO)CARBONYLPHOSPHONIC ACID] | 30 µM | > 100 µM | 30 µM | 1 µM | 70 µM | inactive |  | 
9 | O=C(NC1CCCCC1)P(=O)(O)O [(CYCLOHEXYLAMINO)CARBONYLPHOSPHONIC ACID] | 3 µM | > 100 µM | 0.1 µM |  | > 100 µM |  | 37% | 50%
10 | CCCNC(=O)P(=O)(O)O [(PROPYLAMINO)CARBONYLPHOSPHONIC ACID] | 50 µM | 20 µM | 20 µM | 0.3 µM | > 100 µM |  |  | 
11 | CC(C)CCNC(=O)P(=O)(O)O.NC1CCCCC1 | > 100 µM | > 100 µM | > 100 µM | 30 µM | 50 µM | inactive |  | 
12 | CNC(=O)P(=O)(O)O [(METHYLAMINO)CARBONYLPHOSPHONIC ACID] | 90 µM | > 100 µM | > 100 µM | 0.02 µM | 20 µM |  | 55% | 
13 | CCC(C)NC(=O)P(=O)(O)O (configuration not stated) | 80 µM | > 100 µM | 40 µM | 3 µM | > 100 µM |  |  | 20%
14 | CCCCN(CCCC)C(=O)P(=O)(O)O [(DIBUTYLAMINO)CARBONYLPHOSPHONIC ACID] | 30 µM | > 100 µM | 70 µM | 50 µM | 90 µM | inactive |  | 
15 | CC(C)NC(=O)P(=O)(O)O [(ISOPROPYLAMINO)CARBONYLPHOSPHONIC ACID] | > 100 µM | 2 µM | 50 µM | 1 µM | 50 µM |  | 40% | 55%
16 | O=C(NCC1CCCCC1)P(=O)(O)O [CYCLOHEXYLMETHYLCARBAMOYLPHOSPHONIC ACID] | 1 µM |  | 30 µM |  | 80 µM |  | 69% | 53%
17 | O=C(NC1CC1)P(=O)(O)O [(CYCLOPROPYLAMINO)CARBONYLPHOSPHONIC ACID] | > 100 µM | > 100 µM | > 100 µM | 0.5 µM | 0.2 µM |  |  | 
18 | O=C(N1CCCCC1)P(=O)(O)O | 90 µM | 0.5 µM | 70 µM | 1 µM | > 100 µM | inactive |  | 
19 | CCNC(=O)P(=O)(O)O [(ETHYLAMINO)CARBONYLPHOSPHONIC ACID] | 100 µM | 3 µM | 50 µM | 5 µM | 30 µM |  |  | 
20 | CCC(CC)NC(=O)P(=O)(O)O | > 100 µM | > 100 µM | 80 µM | 3 µM | 10 µM |  |  | 
21 | O=C(N1CCOCC1)P(=O)(O)O | 1 µM | > 100 µM | 50 µM | > 100 µM | 30 µM | inactive |  | 
22 | O=C(NC1CCCCCC1)P(=O)(O)O [(CYCLOHEPTYLAMINO)CARBONYLPHOSPHONIC ACID] | > 100 µM | > 100 µM | > 100 µM | 4 µM | > 100 µM |  | 69% | 45%

From ChEMBL document CHEMBL1137078, “Carbamoylphosphonates, a new class of in vivo active matrix metalloproteinase inhibitors. 1. Alkyl- and cycloalkylcarbamoylphosphonic acids” (J Med Chem, 2004)
